Experimental data as given in ChEMBL document CHEMBL3745614, “Potent and selective N-(4-sulfamoylphenyl)thiourea-based GPR55 agonists” (Eur J Med Chem, 2016).

Columns and labels:
[1] = target: T1, Fatty-acid amide hydrolase 1 (Homo sapiens) (UniProt O00519); assay: Inhibition of human FAAH expressed in African green monkey COS-7 cell membranes using [3H]-AEA as substrate assessed as residual activity at 10 uM preincubated for 10 mins followed by substrate addition measured after 10 mins by liquid scintillation counting analysis relative to control
T1 sequence (whole entry): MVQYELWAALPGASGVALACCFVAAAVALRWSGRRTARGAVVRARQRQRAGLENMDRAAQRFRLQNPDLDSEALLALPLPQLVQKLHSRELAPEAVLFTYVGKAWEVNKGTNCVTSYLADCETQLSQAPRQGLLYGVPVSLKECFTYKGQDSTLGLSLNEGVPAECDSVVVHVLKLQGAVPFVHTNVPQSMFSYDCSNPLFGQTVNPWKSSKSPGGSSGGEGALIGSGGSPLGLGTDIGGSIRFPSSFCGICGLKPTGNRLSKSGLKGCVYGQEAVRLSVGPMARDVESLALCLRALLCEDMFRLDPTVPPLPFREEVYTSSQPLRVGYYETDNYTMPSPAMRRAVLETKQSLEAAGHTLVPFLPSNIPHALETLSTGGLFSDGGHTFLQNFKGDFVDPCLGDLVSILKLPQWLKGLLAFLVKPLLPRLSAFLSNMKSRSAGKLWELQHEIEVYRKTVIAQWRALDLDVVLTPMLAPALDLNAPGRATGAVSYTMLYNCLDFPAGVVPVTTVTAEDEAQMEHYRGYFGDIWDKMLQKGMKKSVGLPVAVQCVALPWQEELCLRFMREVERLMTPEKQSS
Summary of the method: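 Membranes of COS-7 cells overexpressing hFAAH, 1 μg protein per incubation. Substrate 20 μM AEA including 10 nM [3H]AEA (60 Ci/mmol). Compounds tested at 10 μM.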

[2] = target: Cannabinoid receptor 1 (Homo sapiens) (UniProt P21554); assay: Antagonist activity at human CBR1 assessed as [35S]GTPgammaS binding at 10 uM by radiometric assay relative to control; set-up: scale not given: the % may be the effect or the level left
[3] = target: T2, G-protein coupled receptor 55 (Homo sapiens, UniProt Q9Y2T6); assay: Agonist activity at human GPR55 expressed in CHOK1 cells at 10 uM by pathHunter beta-arrestin assay relative to control; type: cell-based; details: CHO-K1
Summary of the method: (§1)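 PathHunter eXpress GPR55 CHO-K1 β-arrestin kit run per the kit protocol, compounds screened at 10 μM. Luminescence read and expressed as percentage of the signal from bovine liver LPI at 1 μM. Mean with range of two experiments, each done in duplicate.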

[4] = target: T3, Monoacylglycerol lipase ABHD6 (Homo sapiens) (UniProt Q9BV23); assay: Inhibition of human ABHD6 expressed in […] cells using 2-AG as substrate assessed as glycerol liberation at 1 uM preincubated for 30 mins followed by 2-AG addition measured for 90 mins by fluorescent glycerol assay relative to control; type: cell-based; set-up: scale not given: the % may be the effect or the level left
T3 sequence (whole entry): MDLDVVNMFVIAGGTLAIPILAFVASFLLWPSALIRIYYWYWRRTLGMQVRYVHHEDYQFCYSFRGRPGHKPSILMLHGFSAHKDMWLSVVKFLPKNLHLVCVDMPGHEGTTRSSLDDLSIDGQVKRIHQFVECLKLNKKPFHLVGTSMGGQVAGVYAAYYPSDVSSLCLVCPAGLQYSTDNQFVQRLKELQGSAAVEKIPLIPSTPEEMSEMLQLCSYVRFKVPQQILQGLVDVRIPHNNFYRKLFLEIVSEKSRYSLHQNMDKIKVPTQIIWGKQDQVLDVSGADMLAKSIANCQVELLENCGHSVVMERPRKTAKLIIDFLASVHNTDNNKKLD
Summary of the method: (§2)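 Lysates of HEK293 cells transiently overexpressing hABHD6 or hABHD12, 0.3 μg protein/well. Pretreated 30 min with DMSO or compound, then 2-AG added (12.5 μM final). Glycerol release coupled enzymatically to H2O2-dependent resorufin formation; fluorescence (ex 530/em 590 nm) followed kinetically for 90 min.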

[5] = target: T2, G-protein coupled receptor 55; assay: Agonist activity at human GPR55 expressed in CHOK1 cells at 10 uM by pathHunter beta-arrestin assay relative to LPI; type: cell-based; details: CHO-K1; summary of the method: as §1
[6] = target: T4, Monoglyceride lipase (Homo sapiens) (UniProt Q99685); assay: Inhibition of human MGL expressed in […] cells using 2AG as substrate assessed as residual activity at 10 uM preincubated for 10 mins followed by substrate addition measured after 10 mins by HPLC analysis; type: cell-based
T4 sequence (whole entry): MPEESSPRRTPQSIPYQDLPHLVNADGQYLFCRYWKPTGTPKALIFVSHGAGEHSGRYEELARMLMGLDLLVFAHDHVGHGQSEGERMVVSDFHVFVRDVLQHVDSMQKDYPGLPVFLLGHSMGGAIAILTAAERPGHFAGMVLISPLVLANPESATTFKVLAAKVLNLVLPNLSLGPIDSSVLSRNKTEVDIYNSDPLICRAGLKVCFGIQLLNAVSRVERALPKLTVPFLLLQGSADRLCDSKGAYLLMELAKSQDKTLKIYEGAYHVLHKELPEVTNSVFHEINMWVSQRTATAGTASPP
Summary of the method: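 Lysates of HEK cells overexpressing hMGL, 2.5 μg protein per incubation, substrate at 50 μM. Compounds tested at 10 μM.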

[7] = target: T5, Lysophosphatidylserine lipase ABHD12 (Homo sapiens) (UniProt Q8N2K0); assay: Inhibition of human ABHD12 expressed in […] cells using 2-AG as substrate assessed as glycerol liberation at 1 uM preincubated for 30 mins followed by 2-AG addition measured for 90 mins by fluorescent glycerol assay relative to control; type: cell-based; set-up: scale not given: the % may be the effect or the level left; summary of the method: as §2
T5 sequence (whole entry): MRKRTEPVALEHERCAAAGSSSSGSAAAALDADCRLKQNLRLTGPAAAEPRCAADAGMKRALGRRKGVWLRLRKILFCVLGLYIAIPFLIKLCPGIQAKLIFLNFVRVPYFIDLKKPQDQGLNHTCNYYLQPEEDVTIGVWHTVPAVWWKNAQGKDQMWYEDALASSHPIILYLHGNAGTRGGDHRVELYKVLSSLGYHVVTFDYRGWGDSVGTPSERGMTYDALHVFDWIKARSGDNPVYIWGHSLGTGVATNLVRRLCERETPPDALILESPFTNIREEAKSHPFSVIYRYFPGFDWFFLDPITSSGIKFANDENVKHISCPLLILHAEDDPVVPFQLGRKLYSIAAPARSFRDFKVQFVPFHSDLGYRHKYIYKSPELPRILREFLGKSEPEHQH

[8] = target: Cannabinoid receptor 1 (Homo sapiens) (UniProt P21554); assay: Agonist activity at CBR1 (unknown origin) assessed as [35S]GTPgammaS binding at 10 uM by […] assay relative to control; type: functional
[9] = target: Cannabinoid receptor 2 (Homo sapiens) (UniProt P34972); assay: Agonist activity at CBR2 (unknown origin) assessed as [35S]GTPgammaS binding at 10 uM by […] assay relative to control; type: functional
[10] = target: T5, Lysophosphatidylserine lipase ABHD12 (Homo sapiens); assay: Inhibition of human ABHD12 expressed in […] cells using 2-AG as substrate assessed as glycerol liberation at 10 uM preincubated for 30 mins followed by 2-AG addition measured for 90 mins by fluorescent glycerol assay relative to control; type: cell-based; set-up: scale not given: the % may be the effect or the level left; summary of the method: as §2
[11] = target: T3, Monoacylglycerol lipase ABHD6 (Homo sapiens); assay: Inhibition of human ABHD6 expressed in […] cells using 2-AG as substrate assessed as glycerol liberation at 10 uM preincubated for 30 mins followed by 2-AG addition measured for 90 mins by fluorescent glycerol assay relative to control; type: cell-based; set-up: scale not given: the % may be the effect or the level left; summary of the method: as §2
[12] = target: Cannabinoid receptor 2 (Homo sapiens) (UniProt P34972); assay: Antagonist activity at human CBR2 assessed as [35S]GTPgammaS binding at 10 uM by […] assay relative to control; type: functional; set-up: scale not given: the % may be the effect or the level left
[13] = target: T2, G-protein coupled receptor 55; assay: Agonist activity at human GPR55 expressed in HEK293 cells assessed as calcium signalling by fura 2-based digital epifluorescence microscopy; type: functional, cell-based
Summary of the method: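 HEK293 cells stably expressing GPR55, grown on poly-L-lysine coated glass coverslips and serum-starved overnight. Compounds applied by bath perfusion in HEPES-buffered saline at 30-32 °C. Single-cell fura 2 ratiometric imaging (350/380 nm) every 5 s. Peak responses pooled from 24 cells (12 random cells from each of two experiments) per concentration; EC50 with 95% CI from concentration-response curves. ARA-LPI used as reference agonist.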

T2 sequence (Q9Y2T6 whole entry): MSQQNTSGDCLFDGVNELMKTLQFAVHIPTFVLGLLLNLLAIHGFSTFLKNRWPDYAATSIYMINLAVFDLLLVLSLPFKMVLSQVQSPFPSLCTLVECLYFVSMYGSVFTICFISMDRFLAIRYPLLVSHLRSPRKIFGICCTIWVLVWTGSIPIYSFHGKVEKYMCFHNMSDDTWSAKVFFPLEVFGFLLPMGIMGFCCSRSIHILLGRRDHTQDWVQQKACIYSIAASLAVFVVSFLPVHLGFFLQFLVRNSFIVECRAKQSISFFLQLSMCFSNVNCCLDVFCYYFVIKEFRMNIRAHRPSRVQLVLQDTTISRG
Cannabinoid receptor 2 (Homo sapiens), sequence (P34972 whole entry): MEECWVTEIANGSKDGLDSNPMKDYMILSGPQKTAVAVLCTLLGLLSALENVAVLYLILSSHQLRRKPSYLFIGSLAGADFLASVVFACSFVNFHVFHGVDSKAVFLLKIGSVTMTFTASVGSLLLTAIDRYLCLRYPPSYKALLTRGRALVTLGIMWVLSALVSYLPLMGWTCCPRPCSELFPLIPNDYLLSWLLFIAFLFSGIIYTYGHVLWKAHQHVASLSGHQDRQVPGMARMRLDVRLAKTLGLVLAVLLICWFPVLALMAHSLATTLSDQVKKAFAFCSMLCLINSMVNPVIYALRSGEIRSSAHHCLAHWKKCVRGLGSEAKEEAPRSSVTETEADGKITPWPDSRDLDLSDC
Cannabinoid receptor 1 (Homo sapiens), sequence (P21554 whole entry): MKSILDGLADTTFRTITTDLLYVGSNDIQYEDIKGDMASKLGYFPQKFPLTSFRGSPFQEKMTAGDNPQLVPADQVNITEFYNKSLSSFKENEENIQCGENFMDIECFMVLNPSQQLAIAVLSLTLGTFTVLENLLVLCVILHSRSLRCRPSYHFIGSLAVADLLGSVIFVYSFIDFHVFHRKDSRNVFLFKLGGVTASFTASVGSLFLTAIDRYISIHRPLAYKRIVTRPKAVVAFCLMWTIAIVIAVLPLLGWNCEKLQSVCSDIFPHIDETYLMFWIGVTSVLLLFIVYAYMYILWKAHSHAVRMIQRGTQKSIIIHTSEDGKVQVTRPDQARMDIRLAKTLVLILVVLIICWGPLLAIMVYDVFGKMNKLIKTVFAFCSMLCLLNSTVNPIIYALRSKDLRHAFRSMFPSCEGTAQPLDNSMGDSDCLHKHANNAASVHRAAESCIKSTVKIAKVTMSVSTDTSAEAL

Row | Compound | Activity [1] [%] | Activity [2] [%] | Activity [3] [%] | Activity [4] [%] | Activity [5] [%] | Activity [6] [%] | Activity [7] [%] | Activity [8] [%] | Activity [9] [%] | Activity [10] [%] | Activity [11] [%] | Activity [12] [%] | EC50 [13] [nM]
1 | C=CCN(CC=C)S(=O)(=O)c1ccc(NC(=S)NC(=O)c2ccc([N+](=O)[O-])cc2)cc1 | 97 | 91 | 138 | 102 | 93 | 104 | 102 | 99 | 107 | 62 | 53 | 105 | –
2 | O=C(NCc1ccccc1)c1ccc(NC(=S)NC(=O)c2ccc(-c3ccccc3)cc2)cc1 | 83 | 91 | 100 | 96 | 67 | 103 | 100 | 116 | 111 | – | – | 88 | > 10000
3 | Cc1ccc(C(=O)NC(=S)Nc2ccc(S(=O)(=O)NC(C)(C)C)cc2)cc1 | 103 | 103 | 102 | 96 | 69 | 96 | 100 | 105 | 100 | 65 | 53 | 96 | –
4 | O=C(NCCc1ccccc1)c1ccc(NC(=S)NC(=O)c2ccc(-c3ccccc3)cc2)cc1 | 85 | 99 | 99 | 96 | 68 | 101 | 98 | 98 | 99 | – | – | 103 | > 10000
5 | O=C(NC(=S)Nc1ccc(S(=O)(=O)NCCc2ccccc2)cc1)c1ccc(-c2ccccc2)cc1 | 94 | 91 | 173 | 99 | 117 | 99 | 101 | 103 | 94 | – | – | 103 | 39.2
6 | Cc1ccc(CNS(=O)(=O)c2ccc(NC(=S)NC(=O)c3ccc(-c4ccccc4)cc3)cc2)cc1 | 94 | 102 | 220 | 100 | 148 | 100 | 103 | 105 | 118 | – | – | 103 | 12.4
7 | O=C(NC(=S)Nc1ccc(S(=O)(=O)NCc2ccc(F)cc2)cc1)c1ccc(-c2ccccc2)cc1 | 100 | 91 | 266 | 95 | 185 | 98 | 96 | 99 | 87 | – | – | 88 | 2
8 | C=CCNS(=O)(=O)c1ccc(NC(=S)NC(=O)c2ccc(-c3ccccc3)cc2)cc1 | 78 | 94 | 285 | 99 | 194 | 96 | 100 | 127 | 87 | – | – | 81 | 19.4
9 | COc1ccc(CNS(=O)(=O)c2ccc(NC(=S)NC(=O)c3ccc(-c4ccccc4)cc3)cc2)cc1 | 94 | 99 | 230 | 101 | 157 | 105 | 100 | 101 | 103 | – | – | 101 | 7.7
10 | CC(C)NS(=O)(=O)c1ccc(NC(=S)NC(=O)c2ccc(-c3ccccc3)cc2)cc1 | 87 | 92 | 185 | 95 | – | 98 | 107 | 110 | 96 | 65 | 34 | 86 | –
11 | CC(C)CNS(=O)(=O)c1ccc(NC(=S)NC(=O)c2ccc(-c3ccccc3)cc2)cc1 | 105 | 93 | 242 | 106 | 165 | 107 | 95 | 119 | 85 | 65 | 59 | 86 | 30.9
12 | O=C(NC(=S)Nc1ccc(S(=O)(=O)NCc2ccco2)cc1)c1ccc(-c2ccccc2)cc1 | 91 | 91 | 246 | 91 | 168 | 93 | 101 | 100 | 97 | – | – | 99 | 2
